Experimental findings from PubChem BioAssay AID493239 (Broad Institute, 2011) are described below.

Where “and” joins values, the source holds several entries; their conditions need not be identical. Identical values can stand only once. Calls of active or inactive are those of the source.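 Rule for the calls: active = fitted curve crosses 40% activation at or below the top valid dose tested for that sample; inconclusive = flat fit between 30 and 70% activation, or poor fit; inactive = the rest, including activity in the opposite direction.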

For assay [1], the system named is U2OS GFP-HIF1alpha nuclear intensity imaging. The assay can be described thus: GFP-HIF1alpha nuclear accumulation inducers, dose response, orthogonal assay for HIF pathway activator project, imaging, U2OS, high content, dry powder, set 3 (AID 493239). The gist of the method: (§1)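 Material: human osteosarcoma U2OS cells expressing GFP-HIF1alpha fusion; amount: 2,000 cells/well; compound: 8 concentrations, 3-fold steps; incubation: cells plated one day before dosing, compound exposure 24 h at 37 °C; measured by: 10X fluorescence microscopy, fixed cells, DAPI nuclear stain; control set: Desferrioxamine as positive control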

Assay in assay [2]: as above
The settings on record: U2OS GFP-HIF1alpha nuclear intensity imaging; at 38 µM (top of the series). The gist of the method: as §1

In the case of `c1ccc(-c2csc(Nc3nc(-c4ccccn4)nnc3-c3ccccc3)n2)cc1`, in assay [1], the AC40 was 0.88 µM.
Same read-out and setting: in the case of `CCCCNC(=O)c1cc(-c2ccccc2)on1` it was 5.94 µM.
Turning to `O=C(c1cc(-c2ccccc2)on1)N1CCN(c2ccncc2)CC1`, the activation in assay [2] is 14% (inactive).
With `O=C(NCCCCO)c1cc(-c2ccccc2)on1`, the AC40 in assay [1] is 2.08 µM.
Regarding `OCC1CCN(c2nc(-c3ccccn3)nnc2-c2ccccc2)CC1`, in assay [1], the AC40 is 13.6 µM.
Take `O=C(Nc1cn2ccccc2n1)c1cc(-c2ccccc2)on1`: in assay [1], the AC40 is 3.04 µM.
`Cc1ccccc1CNC(=O)c1cc(-c2ccccc2)on1`: the activation in assay [2] was 6.92% (inactive).
For `O=C(NCCN1CCOCC1)c1cc(-c2ccccc2)on1`, the activation in assay [2] is 248% (inactive).
Take `c1ccc(-c2nnc(-c3ccccn3)nc2N2CCN(c3ccncc3)CC2)cc1`: the AC40 in assay [1] was 5.44 µM.
On to `c1ccc(-c2nnc(-c3ccccn3)nc2NCc2ccccn2)cc1`, for which the AC40 in assay [1] is 6.35 µM.
As to `CC(Nc1nc(-c2ccccn2)nnc1-c1ccccc1)c1ccccc1` (configuration not stated), the AC40 in assay [1] was 1.48 µM.
Regarding `O=C(Nc1ncc(-c2ccccc2)o1)c1cc(-c2ccccc2)on1`, the activation in assay [2] is 4.26% (inactive).
As to `Cc1cccc(Nc2nc(-c3ccccn3)nnc2-c2ccccc2)n1`, the AC40 in assay [1] was 2.98 µM.
On the same count and under the same terms, then `c1ccc(-c2nnc(-c3ccccn3)nc2N2CCC(c3ccccc3)C2)cc1` (configuration not stated), with 0.353 µM.
On to `Cn1c(-c2ccccc2)cnc1NC(=O)c1cc(-c2ccccc2)on1`, for which the AC40 in assay [1] was > 38 µM (inactive).
With `Oc1ccc(CNC2Cc3ccccc3C2)c2cccnc12`, the AC40 in assay [1] is 4.22 µM.
For `O=C(Nc1cnc2ccccc2c1)c1cc(-c2ccccc2)on1`, in assay [2], the activation was 8.34% (inactive).
For `CC(C)(C)c1ccc(CNc2nc(-c3ccccn3)nnc2-c2ccccc2)cc1`, the AC40 in assay [1] is 0.169 µM.
For the compound `O=C(c1cc(-c2ccccc2)on1)N1CCC(N2CCCC2)CC1`, in assay [2], the activation is 5.78% (inactive).
Regarding `O=C(NC1CCc2ccccc2C1)c1cc(-c2ccccc2)on1` (configuration not stated), the AC40 in assay [1] was > 38 µM (inactive).
`O=C(Nc1nc(-c2ccccc2)cs1)c1cc(-c2ccccc2)on1`: in assay [2], the activation is 0.096% (inactive).
With `O=C(NCC1CCCCC1)c1cc(-c2ccccc2)on1`, in assay [1], the AC40 is > 38 µM (inactive).
As to `COc1ccc(CNc2nc(-c3ccccn3)nnc2-c2ccccc2)cc1`, in assay [1], the AC40 was 1.15 µM.
For the compound `COc1ccccc1N1CCN(Cc2ccc(O)c3ncccc23)CC1`, in assay [2], the activation was 219% (inactive).
Consider `Cc1cccc(CNC(=O)c2cc(-c3ccccc3)on2)c1`, for which, in assay [2], the activation is 12.7% (inactive).
Still for that read-out and setting: then `O=C(c1cc(-c2ccccc2)on1)N1CCc2cccnc21`, with 0.25% (inactive).
Turning to `c1ccc(-c2nnc(-c3ccccn3)nc2NCC2CCOCC2)cc1`, in assay [1], the AC40 was 6.43 µM.
For `Cc1ccc(NC(=O)c2cc(-c3ccccc3)on2)cn1`, the AC40 in assay [1] is > 38 µM (inactive).
In the case of `O=C(Nc1ncc2ccccc2n1)c1cc(-c2ccccc2)on1`, in assay [1], the AC40 was 32.3 µM.
As to `c1ccc(-c2nnc(-c3ccccn3)nc2NCCN2CCOCC2)cc1`, in assay [1], the AC40 is 7.2 µM.
Regarding `Oc1ccc(CN2CCc3ccccc3C2)c2cccnc12`, the AC40 in assay [1] was 3.58 µM and 20.4 µM.
Still for that read-out and setting: in the case of `c1ccc(-c2nnc(Nc3nc(-c4ccccn4)nnc3-c3ccccc3)s2)cc1` it was 7.75 µM.
As to `O=C(c1cc(-c2ccccc2)on1)N1CCC(CO)CC1`, in assay [2], the activation was 8.11% (inactive).
Turning to `c1ccc(-c2cnc(Nc3nc(-c4ccccn4)nnc3-c3ccccc3)s2)cc1`, the AC40 in assay [1] was 9.91 µM.
As to `O=C(c1cc(-c2ccccc2)on1)N1CCC(N2CCOCC2)CC1`, the activation in assay [2] is -3.94% (inactive).
For the compound `C[C@H](Nc1nc(-c2ccccn2)nnc1-c1ccccc1)C1CCCCC1`, in assay [1], the AC40 is 0.866 µM.
The same measure, in the same setting: then `Cn1c(-c2ccccc2)cnc1Nc1nc(-c2ccccn2)nnc1-c1ccccc1`, with 8.34 µM; and `c1ccc(-c2nnc(-c3ccccn3)nc2NCC2CC2)cc1`, with 3.09 µM.
In the case of `C[C@@H](Nc1nc(-c2ccccn2)nnc1-c1ccccc1)c1ccccc1`, the AC40 in assay [1] was 1.87 µM.
As for `c1ccc(-c2ccc(CNc3nc(-c4ccccn4)nnc3-c3ccccc3)cc2)cc1`, the AC40 in assay [1] was 0.487 µM.
As to `c1ccc(-c2nnc(-c3ccccn3)nc2Nc2nc3ccccc3s2)cc1`, the AC40 in assay [1] is 1.26 µM.
Still for that read-out and setting: then `C=CCNc1nc(-c2ccccn2)nnc1-c1ccccc1`, with 5.24 µM; and `Cc1ccc(CNc2nc(-c3ccccn3)nnc2-c2ccccc2)cc1`, with 1.24 µM.
Still for that read-out and setting: in the case of `N#CC1(c2ccccc2)CCN(Cc2ccc(O)c3ncccc23)CC1` it was > 38 µM (inactive); in that of `Cc1cccc(CNc2nc(-c3ccccn3)nnc2-c2ccccc2)c1`, 1.83 µM.
Consider `COc1cccc(CNc2nc(-c3ccccn3)nnc2-c2ccccc2)c1`, for which the AC40 in assay [1] was 1.08 µM.
Take `c1ccc(-c2nnc(-c3ccccn3)nc2NCCc2ccccn2)cc1`: in assay [1], the AC40 was 4.57 µM.
Regarding `c1ccc(CNc2nc(-c3ccccn3)nnc2-c2ccccc2)cc1`, in assay [1], the AC40 is 2.07 µM.
Regarding `O=C(NCc1ccccc1)c1cc(-c2ccccc2)on1`, in assay [2], the activation is -3.06% (inactive).
`c1ccc(-c2nnc(-c3ccccn3)nc2Nc2cnc3ccccc3n2)cc1`: in assay [1], the AC40 was 3.16 µM.
As for `Cc1cccc(NC(=O)c2cc(-c3ccccc3)on2)n1`, the activation in assay [2] was 7.71% (inactive).
`c1ccc(-c2nnc(-c3ccccn3)nc2N2CCC(C3CCCCC3)C2)cc1` (configuration not stated): in assay [1], the AC40 was 0.24 µM.
Same read-out and setting: in the case of `O=C(Nc1nc2ccccc2s1)c1cc(-c2ccccc2)on1` it was 20.1 µM; in that of `O=C(NCCCO)c1cc(-c2ccccc2)on1`, 5.32 µM.
With `OCCCNc1nc(-c2ccccn2)nnc1-c1ccccc1`, the AC40 in assay [1] is 12.1 µM.
Consider `Cn1c(NC(=O)c2cc(-c3ccccc3)on2)nc2ccccc21`, for which the activation in assay [2] was -0.603% (inactive).
As to `Cc1ccc(CNC(=O)c2cc(-c3ccccc3)on2)cc1`, in assay [2], the activation was 0.663% (inactive).
For the compound `CC(C)(C)CCNC(=O)c1cc(-c2ccccc2)on1`, the AC40 in assay [1] is 18 µM.
On to `Clc1cccc(CNc2nc(-c3ccccn3)nnc2-c2ccccc2)c1`, for which the AC40 in assay [1] is 0.651 µM.
For `c1ccc(CCNc2nc(-c3ccccn3)nnc2-c2ccccc2)cc1`, in assay [1], the AC40 was 5.72 µM.
As to `CN1CCN(c2nc(-c3ccccn3)nnc2-c2ccccc2)CC1`, the AC40 in assay [1] was 8.8 µM.
In the case of `CC(C)(C)CCNc1nc(-c2ccccn2)nnc1-c1ccccc1`, the AC40 in assay [1] was 0.77 µM and 0.585 µM.
In the case of `Oc1ccc(CN2CCC(Cc3ccccc3)CC2)c2cccnc12`, the activation in assay [2] is 592% (inactive).
`c1ccc(-c2nnc(-c3ccccn3)nc2NCC2CCCCC2)cc1`: the AC40 in assay [1] was 1.13 µM.
The same measure, in the same setting: in the case of `Cc1ccccc1CNc1nc(-c2ccccn2)nnc1-c1ccccc1` it was 1.14 µM; in that of `c1ccc(-c2cccc(CNc3nc(-c4ccccn4)nnc3-c3ccccc3)c2)cc1`, 0.407 µM.
As to `O=C(NCCN1CCCCC1)c1cc(-c2ccccc2)on1`, the AC40 in assay [1] is > 38 µM (inactive).
Turning to `Cc1ccc(Nc2nc(-c3ccccn3)nnc2-c2ccccc2)cn1`, the AC40 in assay [1] was 9.48 µM.
As to `CN(C)CCNC(=O)c1cc(-c2ccccc2)on1`, the AC40 in assay [1] is > 38 µM (inactive).
In the case of `c1ccc(-c2nnc(-c3ccccn3)nc2N2CCC(N3CCOCC3)CC2)cc1`, the AC40 in assay [1] is 3.85 µM.
Still for that read-out and setting: then `c1ccc(-c2nnc(-c3ccccn3)nc2NCc2cccnc2)cc1`, with 3.21 µM; and `C[C@@H](Nc1nc(-c2ccccn2)nnc1-c1ccccc1)C1CCCCC1`, with 0.515 µM.
`O=C(Nc1ccc2ccccc2n1)c1cc(-c2ccccc2)on1`: the activation in assay [2] is 0.342% (inactive).
For `c1ccc(-c2nnc(-c3ccccn3)nc2NCCCN2CCOCC2)cc1`, the AC40 in assay [1] is 5.94 µM.
With `O=C(Nc1nnc(-c2ccccc2)s1)c1cc(-c2ccccc2)on1`, in assay [2], the activation is -0.414% (inactive).
For the compound `CN(C)c1nc(-c2ccccn2)nnc1-c1ccccc1`, the AC40 in assay [1] is 11.6 µM.
Still for that read-out and setting: then `O=C(NCCCN1CCOCC1)c1cc(-c2ccccc2)on1`, with 14.8 µM; and `CC1CN(Cc2ccc(O)c3ncccc23)CC(C)O1` (configuration not stated), with 18.6 µM.
`O=C(NC1Cc2ccccc2C1)c1cc(-c2ccccc2)on1`: the activation in assay [2] is 7.61% (inactive).
Take `Oc1ccc(CNC2CCc3ccccc32)c2cccnc12` (configuration not stated): in assay [1], the AC40 is 10.3 µM.
Turning to `CN1CCN(C(=O)c2cc(-c3ccccc3)on2)CC1`, in assay [2], the activation is -3.79% (inactive).
`O=C(NCCCn1ccnc1)c1cc(-c2ccccc2)on1`: the AC40 in assay [1] is 5.74 µM.
In the case of `OCC1CCN(Cc2ccc(O)c3ncccc23)CC1`, in assay [1], the AC40 is 4.02 µM.
On the same count and under the same terms, in the case of `CC(C)(C)OC(=O)N1CCN(Cc2ccc(O)c3ncccc23)CC1` it was > 38 µM (inactive); in that of `Cc1ccc(CNc2nc(-c3ccccn3)nnc2-c2ccccc2)cc1C`, 0.779 µM.
The same measure, in the same setting: in the case of `Oc1ccc(CN2CCC3CCCCC3C2)c2cccnc12` (configuration not stated) it was 5.44 µM.
As for `O=C(NCC1CC1)c1cc(-c2ccccc2)on1`, the AC40 in assay [1] is 7.97 µM.
